From ChEMBL document CHEMBL1129790 (J Med Chem, 1996)

Tests used:
[1] = In vitro ability to displace [3H]glutamate binding to metabotropic glutamate receptors in rat forebrain membranes; assay type: cell membranes, Membrane
In short: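 Radioligand displacement of ACPD-sensitive [3H]glutamate binding to metabotropic glutamate receptors in rat forebrain membranes in vitro. IC50 is reported as mean ± error.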

[2] = molecular target: Glutamate receptor ionotropic, AMPA (Rattus norvegicus, UniProt P19490+P19491+P19492+P19493); assay: Affinity against Ionotropic glutamate receptor AMPA using [3H]AMPA in selective radioligand binding assay; assay type: protein-complex assay
In short: (§1)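 Displacement of the ionotropic radioligands ([3H]CGS19755 for NMDA, [3H]AMPA for AMPA, [3H]kainate for kainate sites) in rat forebrain membranes in vitro. Compounds were tested up to 100 μM, with IC50 as the read-out.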

[3] = molecular target: Glutamate receptor ionotropic, kainate; assay: Affinity value against Ionotropic glutamate receptor kainate using [3H]-kainic acid in selective radioligand binding assay.; assay type: protein-complex assay; in short: as §1
Glutamate NMDA receptor = assay: Affinity value against N-methyl-D-aspartate (NMDA) receptor using [3H]-CGS- 19755 in glutamate radioligand binding assay.; assay type: protein-complex assay
In short: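 Displacement of the ionotropic radioligands ([3H]CGS19755 for NMDA, [3H]AMPA for AMPA, [3H]kainate for kainate sites) in rat forebrain membranes in vitro.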

Rattus norvegicus [4] = species: Rattus norvegicus; assay: Augmentation of AMPA-induced excitation after Microelectrophoretic application to intact rat spinal neuron; assay type: functional
In short: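 Female Wistar rats (200–230 g) under pentobarbitone Na (60 mg/kg ip initially, supplemented ip as needed) with lumbar laminectomy. A seven-barrel glass microelectrode in spinal gray matter recorded single-neuron firing during timed intermittent AMPA ejection (barrel 10 mM in 200 mM NaCl, pH 7.4). Agonists (barrel 25 mM in 175 mM NaCl, pH 7.4) were ejected in varied order across cells. Response reported as % increase over control, mean ± SEM.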

Rattus norvegicus [5] = species: Rattus norvegicus; assay: Inhibition of forskolin-stim cAMP formation in cross-chopped slices of the adult rat cerebral cortex.; assay type: functional
Mus musculus = assay: Dose dependent blocking of limbic seizures induced by compound 1 by systemically administrating intraperitoneally
Rattus norvegicus [6] = species: Rattus norvegicus; assay: Stimulation of [3H]IP (tritiated inositol monophosphate) formation in cross-chopped slices of the neonata rat cerebral cortex.; assay type: functional

Row | IC50 [1] [µM] | IC50 [2] [µM] | IC50 [3] [µM] | IC50 (Glutamate NMDA receptor) [µM] | SMILES | Increase (Rattus norvegicus [4]) [%] | EC50 (Rattus norvegicus [5]) [µM] | EC50 (Mus musculus) [mg/kg] | EC50 (Rattus norvegicus [6]) [µM]
1 | 6.49 | > 100 | > 100 | > 100 | N[C@@]1(C(=O)O)CN[C@@H](C(=O)O)C1 | 52 | 14.5 | 271 | –
2 | > 100 | > 100 | > 100 | > 100 | N[C@]1(C(=O)O)CN[C@H](C(=O)O)C1 | – | – | – | –
3 | > 100 | > 100 | > 100 | 23.7 | N[C@@]1(C(=O)O)CN[C@H](C(=O)O)C1 | – | – | – | –

Continued, compound first:

Row | SMILES | IC50 [1] [µM] | IC50 [2] [µM] | IC50 [3] [µM] | IC50 (Glutamate NMDA receptor) [µM] | Increase (Rattus norvegicus [4]) [%] | EC50 (Rattus norvegicus [5]) [µM] | EC50 (Mus musculus) [mg/kg] | EC50 (Rattus norvegicus [6]) [µM]
4 | N[C@]1(C(=O)O)CN[C@@H](C(=O)O)C1 | > 100 | > 100 | > 100 | – | – | – | – | –
5 | N[C@@]1(C(=O)O)CC[C@@H](C(=O)O)C1 | 10.3 | > 100 | > 100 | > 100 | 95 | 8.17 | – | 27.7
